Assay results as given in PMC10947042 (Chemmedchem, 2022).

Assays:
[1] = Solubility in the buffer solution; format: physicochemical
dynamin I [2] = assay: Malachite Green GTPase assay, dynamin I; format: biochemical, sheep; details: increasing GTP or phospholipid (PS) concentration, Figure 2
Summary of the method: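 GTP 0.3 mM, PS liposomes ~4 μg/ml (GTP or PS varied). Compound present; 30 min, 37 °C; EDTA stop; malachite green A650 against phosphate standard. Basal subtracted; Michaelis‑Menten and Lineweaver‑Burk fits.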

Swiss 3T3 cells = assay: Receptor-mediated endocytosis assay, Swiss 3T3 cells; format: cell-based
Summary of the method: (§1)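 Cells grown in DMEM/10 % FCS, then serum‑free DMEM for 16 h. Compound added 30 min (final DMSO ≤1 %), then Tfn‑TxR (final 5.0 μg/mL) or EGF‑TxR (final 1.0 μg/mL) as applicable, 10 min at 37 °C. Surface ligand stripped with ice‑cold acid wash (pH 2.8), 4 % PFA fix, DAPI stain, fluorescence microscopy. Quantified as integrated intensity per cell, % of vehicle control.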

HER14 cells = assay: Receptor-mediated endocytosis assay, HER14 cells; format: cell-based
Summary of the method: as §1

B104 cells = assay: Receptor-mediated endocytosis assay, B104 cells; format: cell-based
Summary of the method: as §1

B35 cells = assay: Receptor-mediated endocytosis assay, B35 cells; format: cell-based
Summary of the method: as §1

HeLa cells = assay: Receptor-mediated endocytosis assay, HeLa cells; format: cell-based
Summary of the method: as §1

COS7 cells = assay: Receptor-mediated endocytosis assay, COS7 cells; format: cell-based; details: at up to 300 μM
Summary of the method: as §1

dynamin I [3] = details: read-out: IC50 for dynamin I inhibition; in vitro dynamin I GTPase; cited from earlier work
dyn II = details: read-out: dyn II IC50; cited from earlier work
[4] = Rat blood plasma stability; format: in vitro ADME; details: 5 % rat blood plasma, Figure 3E
A431 cells = assay: Receptor-mediated endocytosis assay, A431 cells; format: cell-based; details: 30 μM, data not shown

CC(C)(C)C(=O)Oc1ccc(C=C(C#N)C(=O)NCCCNC(=O)C(C#N)=Cc2ccc(OC(=O)C(C)(C)C)c(OC(=O)C(C)(C)C)c2)cc1OC(=O)C(C)(C)C [Compound 9, 2,2‐Dimethylpropionic acid 5‐[2‐(3‐{3‐[3,4‐bis‐(2,2‐dimethylpropionyloxy)phenyl]‐2‐cyanoacryloylamino}propylcarbamoyl)‐2‐cyanovinyl]‐2‐(2,2‐dimethylpropionyloxy)phenyl ester]
solubility in the buffer solution / under physiological conditions [1]: insoluble

CC(=O)Oc1ccc(C=C(C#N)C(=O)NCCCNC(=O)C(C#N)=Cc2ccc(OC(C)=O)c(OC(C)=O)c2)cc1OC(C)=O [Compound 3, Acetic acid 2‐acetoxy‐5‐(2‐cyano‐2‐{3‐[2‐cyano‐3‐(3,4‐diacetoxyphenyl)acryloylamino]propylcarbamoyl}vinyl)phenyl ester]
solubility in the buffer solution / under physiological conditions [1]: insoluble

N#CC(=Cc1ccc(O)c(O)c1)C(=O)NCCCNC(=O)C(C#N)=Cc1ccc(O)c(O)c1 [Compound 2, 2‐Cyano‐N‐{3‐[2‐cyano‐3‐(3,4‐dihydroxyphenyl)acryloylamino]propyl}‐3‐(3,4‐dihydroxyphenyl)acrylamide]
mode of dynamin inhibition (dynamin I [2]): non‐GTP and non‐lipid dependent manner | endocytosis block (TxR‐Tfn uptake) (Swiss 3T3 cells; 100 μM): essentially complete | endocytosis block (HER14 cells; 100 μM, not shown): essentially complete | endocytosis block (B104 cells; 100 μM, not shown): essentially complete | endocytosis block (B35 cells; at up to 300 μM): largely ineffective | effect on EGF‐TxR uptake (CME) (HeLa cells; 100 μM): no effect on CME | endocytosis block (HeLa cells; at up to 300 μM): largely ineffective | endocytosis block (COS7 cells): largely ineffective | IC50 (dynamin I [3]): 1700 ± 2000 nM | IC50 (dyn II): 500 nM

CCCCCC(=O)Oc1ccc(C=C(C#N)C(=O)NCCCNC(=O)C(C#N)=Cc2ccc(OC(=O)CCCCC)c(OC(=O)CCCCC)c2)cc1OC(=O)CCCCC [Compound 8, Hexanoic acid 5‐(2‐{3‐[3‐(3,4‐bis‐hexanoyloxyphenyl)‐2‐cyanoacryloylamino]‐propylcarbamoyl}‐2‐cyanovinyl)‐2‐hexanoyloxyphenyl ester]
solubility in the buffer solution / under physiological conditions [1]: insoluble

CCC(=O)Oc1ccc(C=C(C#N)C(=O)NCCCNC(=O)C(C#N)=Cc2ccc(OC(=O)CC)c(OC(=O)CC)c2)cc1OC(=O)CC [Compound 4, Propionic acid 5‐(2‐{3‐[3‐(3,4‐bis‐propionyloxyphenyl)‐2‐cyanoacryloylamino]propylcarbamoyl}‐2‐cyanovinyl)‐2‐propionyloxyphenyl ester]
time until hydrolysis was complete [4]: ≈ 60 min | transferrin and EGF uptake (where applicable) (Swiss 3T3 cells; 30 μM, data not shown): inhibited transferrin and EGF uptake | transferrin and EGF uptake (where applicable) (HER14 cells; 30 μM, data not shown): inhibited transferrin and EGF uptake | transferrin and EGF uptake (where applicable) (B104 cells; 30 μM, data not shown): inhibited transferrin and EGF uptake | transferrin and EGF uptake (where applicable) (A431 cells): inhibited transferrin and EGF uptake | transferrin and EGF uptake (where applicable) (B35 cells; 30 μM, data not shown): inhibited transferrin and EGF uptake | effect on EGF‐TxR uptake (CME) (HeLa cells; 30 μM): marked reduction in CME
